Screens: PubChem BioAssay, several laboratories
Only some compounds are listed: those with a hit (about 1.8% of all), similar ones and a draw of the others.
Jurkat NFkB inh: lowers PMA/ionomycin-induced NF-kB signal in Jurkat cells; inhibition, % at 4 µM; 330,000 compounds, 0.53% hits; PMA/ionomycin-induced NF-kB luciferase reporter, luminescence; AID 435003; in the data active means inhibition above about 50%
GalR3 antagonist: human GalR3 antagonism | 360,000 compounds, 0.44% hits | inhibition, % at 3 µM | HEK293 GalR3-CNG cAMP membrane potential fluorescence; galR3 body fused to GalR1 C-terminus | AID 651719 | O60755;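 active means inhibition above the screen-wide average plus 3 SD, cut at about 13% in these data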;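 further: forskolin and galanin both at EC90 stimulate the cells; cAMP rise reported by CNG channel membrane potential dye signal; 0% = forskolin plus galanin with DMSO and 100% = forskolin alone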
Target sequence (O60755 1-299 limits assumed): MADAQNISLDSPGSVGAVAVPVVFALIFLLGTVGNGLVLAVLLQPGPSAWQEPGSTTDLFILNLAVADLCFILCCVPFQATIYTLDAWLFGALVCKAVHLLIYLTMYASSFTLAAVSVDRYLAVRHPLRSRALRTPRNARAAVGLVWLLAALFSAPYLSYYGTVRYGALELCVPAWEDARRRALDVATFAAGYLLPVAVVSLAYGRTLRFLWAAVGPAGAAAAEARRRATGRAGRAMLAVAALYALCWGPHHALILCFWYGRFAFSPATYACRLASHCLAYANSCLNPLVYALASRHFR
NR2E3 ag-1: human photoreceptor-specific nuclear receptor agonism | inhibition of corepressor binding, % at 3.98 µM | 360,000 compounds, 0.35% hits | CHO-S Gal4-NCOR/VP16-NR2E3 two-hybrid, luciferase | Q9Y5X4;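 active means inhibition above the mean of all tested compounds plus 3 SD, cut at about 70% in these data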;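 further: 0% = DMSO with NR2E3 transfected cells and 100% = cells lacking NR2E3 construct; higher means lower luciferase signal from less NR2E3 corepressor binding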
NR2E3 ag-2: agonists of human nuclear receptor NR2E3. Q9Y5X4. AID 2300. GST-NR2E3/biotin-RetCOR TR-FRET, 1536-well. 320,000 compounds, 0.12% hits. inhibition of corepressor binding, % at 4.78 µM;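 active means percent inhibition above the cutoff of mean plus 3 SD of all tested compounds, set per screening campaign, cut at about 20% in these data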;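 further: 0% = DMSO wells and 100% = biotin wells as full block of FRET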
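Material: NR2E3–RetCOR corepressor complex | Quantity: 1.35 nM GST-tagged NR2E3 final | Schedule: 5 h at 4 °C | Replication: Singlicate compound wells | Reagent: RetCOR corepressor, biotinylated, 7 nM | Controls: Biotin wells as high control, 0.6% DMSO wells as low control | Signal: TR-FRET, Eu(K)-anti-GST donor, streptavidin-D2 acceptor, ex 340, em 617/671 nm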
697 NFkB inh: lowers PMA/ionomycin-induced NF-kB signal in 697 B cells; 697 B-cell NF-kB luciferase reporter, 16 h; inhibition, % at 4 µM; 330,000 compounds, 0.33% hits; in the data active means inhibition above about 35%
Gli-Sufu antag: antagonists of Gli-Sufu signaling; Sufu-KO-LIGHT fibroblasts, Gli luciferase reporter luminescence; inhibition, % at 5 µM; 340,000 compounds, 0.74% hits;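 active means inhibition above about 55%, limit read from the data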;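 further: 0% = DMSO-treated cells and 100% = wells with medium but no cells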
697 NFkB conf: inhibitors of the PMA/ionomycin-induced NF-kB reporter in 697 B cells, retest; 2,000 compounds, 35% hits; 697 B-cell NF-kB luciferase, 16 h; inhibition, % at 4 µM; shares compounds with 697 NFkB inh; in the data active means inhibition mostly above about 28%, no sharp cut-off; inactive means mostly below about 22%
Numbers without * were called inactive; i = inactive; . = not tested or not shown.

SMILES	Jurkat NFkB inh	GalR3 antagonist	NR2E3 ag-1	NR2E3 ag-2	697 NFkB inh	Gli-Sufu antag	697 NFkB conf
Cn1c(C(=O)NCc2ccccc2)cc2oc3ccccc3c21	-95.7	-3.0	-82.4	-4.2	i	-29.0	-330.6
CCn1c(=O)c2cc(C(=O)N3CCCC3)sc2c2ccccc21	-7.6	.	.	.	53.3*	.	31.7*
COc1ccc2nc(-c3ccc(F)cc3)sc2c1	-127.0	3.5	-90.5	-0.3	-311.1	-160.4	-403.9
C/C(=N\Nc1ccc(Cl)c(C(=O)O)c1)c1ccccn1	2.2	-5.8	-102.1	-4.3	-14.6	-5.7	.
CCOC(=O)c1c(NC(=O)C(=O)N/N=C/c2ccccc2OC)sc2c1CCCCC2	18.6	-0.8	-7.0	0.9	-3.6	-3.0	.
COC(=O)C1=C(C)N(C)C(=NCc2cccc(C(F)(F)F)c2)NC1c1cccc(F)c1 (configuration not stated)	.	-6.9	.	.	.	.	.
Cc1nc2ccc([N+](=O)[O-])cc2c(=O)n1Cc1ccc(Cl)cc1	-2.0	-7.1	-35.9	-3.9	20.2	8.1	.
Cc1cc(N2CCOCC2)n2ncc(-c3ccccc3)c2n1	-149.0	-4.4	-37.5	2.7	-318.1	-9.5	-484.5
COc1ccc(-c2nc(N/N=C(\C)c3ccc(O)cc3)c3ccccc3n2)cc1	-18.4	-7.2	-99.2	-3.4	-20.2	-24.5	.
CCn1c(=O)cc(SCC(=O)N2CCCCC2)c2ccccc21	23.6	-5.5	17.9	-24.0	58.4*	31.6	42.5*
CCOC(=O)N(C)C[C@@H]1OCc2cn(nn2)CCCC(=O)N([C@H](C)CO)C[C@H]1C	.	-6.7	.	.	.	.	.
CC(=O)N(c1nc2ccccc2s1)N1C(=O)c2ccccc2C1=O	.	-6.3	.	.	.	.	.
CCCCc1c(-c2ccccc2OC)ncn1Cc1ccc([N+](=O)[O-])cc1	.	-3.3	.	.	.	.	.
Cc1ccc(S(=O)(=O)N2CCOCC2)cc1C(=O)N1CCN(c2ccc(C(F)(F)F)cn2)CC1	18.2	10.3	1.4	.	1.5	10.2	.
COc1cc(OC)c(NC(=O)NNC(=O)C(=O)NC2CC2)cc1Cl	.	-2.7	.	.	.	.	.
Cc1ccc(-c2nc3nc4ccccc4nc3n2Cc2ccco2)cc1	-47.7	-3.0	-137.0	-1.9	-257.2	-9.2	-250.0
COC(=O)c1cc(NC(=O)Nc2cc(OC)ccc2OC)cc(C(=O)OC)c1	7.4	-3.3	6.7	-1.3	39.1*	6.4	33.7*
CN(C)c1ccc(/C=C(\C#N)c2ccccn2)cc1	-48.1	6.6	-105.1	-2.3	-345.2	-36.2	-389.4
CCc1ccc(CC2S/C(=C(\C#N)C(C)=O)NC2=O)cc1 (configuration not stated)	-6.5	-0.6	-19.3	0.6	-183.8	0.5	.
O=C(N[C@H](C(=O)N1CCC[C@H]1C(=O)NCc1ccccc1)c1ccccc1)c1ccc(Cl)c(Cl)c1	.	-9.7	.	.	.	.	.
O=c1c2cn(Cc3ccccc3)c3ccccc3c-2nn1Cc1ccc(F)cc1Cl	7.0	-13.8	3.1	.	-0.4	-18.8	.
CCN(CC)S(=O)(=O)c1cccc(NC(=O)c2ccc(Sc3nncn3C)c([N+](=O)[O-])c2)c1	9.2	-6.7	-39.1	0.1	37.2*	-0.2	11.9
COC(=O)CSc1nnc(-c2sc3ccccc3c2Cl)o1	-0.8	-5.0	-5.7	-2.2	40.4*	5.3	42.5*
Cc1cc(/C=C(\C#N)C(=O)NCC2CCCO2)c(C)n1-c1ccc(Cl)cc1 (configuration not stated)	-40.3	-3.2	-74.0	-0.6	-39.9	-59.9	.
Cn1c(SCC(=O)Nc2cc(Cl)cc(Cl)c2)nnc1-c1ccc2nonc2c1	6.0	4.2	-1.4	2.3	38.5*	-2.0	26.0
COc1ccc2nc(C)cc(Sc3nc4ccccc4s3)c2c1	27.4	-12.7	-7.5	5.4	42.5*	0.0	38.5*
Cc1ccc(-c2cnn3c(N4CCOCC4)cc(C)nc23)cc1	-140.4	-13.6	-9.4	.	-280.3	16.2	-236.8
